PfG6PD inh: PfG6PD (Plasmodium falciparum) enzyme inhibition | PfGluPho enzyme, NADPH resazurin-diaphorase fluorescence | inhibition, % at 20 µM | hit rate 0.78% among 350,000 | AID 504690;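 active = inhibition reaching at least a set limit at 20 µM in the primary screen, cut at about 59% in these data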;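 note: 0% = DMSO wells with substrate and 100% = DMSO wells lacking glucose-6-phosphate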
HKDC1 inh: HKDC1 (human) hexokinase inhibition | hit rate 0.16% among 340,000 | recombinant HKDC1, G6PDH/diaphorase resazurin coupled fluorescence | Q2TB90 | inhibition, % at 20 µM;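 active = inhibition above about 35% when tested at 20 µM, limit read from the data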;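 note: plate controls were DMSO wells with enzyme for no effect and DMSO wells lacking enzyme for full effect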
Target sequence (Q2TB90 whole entry, looked up): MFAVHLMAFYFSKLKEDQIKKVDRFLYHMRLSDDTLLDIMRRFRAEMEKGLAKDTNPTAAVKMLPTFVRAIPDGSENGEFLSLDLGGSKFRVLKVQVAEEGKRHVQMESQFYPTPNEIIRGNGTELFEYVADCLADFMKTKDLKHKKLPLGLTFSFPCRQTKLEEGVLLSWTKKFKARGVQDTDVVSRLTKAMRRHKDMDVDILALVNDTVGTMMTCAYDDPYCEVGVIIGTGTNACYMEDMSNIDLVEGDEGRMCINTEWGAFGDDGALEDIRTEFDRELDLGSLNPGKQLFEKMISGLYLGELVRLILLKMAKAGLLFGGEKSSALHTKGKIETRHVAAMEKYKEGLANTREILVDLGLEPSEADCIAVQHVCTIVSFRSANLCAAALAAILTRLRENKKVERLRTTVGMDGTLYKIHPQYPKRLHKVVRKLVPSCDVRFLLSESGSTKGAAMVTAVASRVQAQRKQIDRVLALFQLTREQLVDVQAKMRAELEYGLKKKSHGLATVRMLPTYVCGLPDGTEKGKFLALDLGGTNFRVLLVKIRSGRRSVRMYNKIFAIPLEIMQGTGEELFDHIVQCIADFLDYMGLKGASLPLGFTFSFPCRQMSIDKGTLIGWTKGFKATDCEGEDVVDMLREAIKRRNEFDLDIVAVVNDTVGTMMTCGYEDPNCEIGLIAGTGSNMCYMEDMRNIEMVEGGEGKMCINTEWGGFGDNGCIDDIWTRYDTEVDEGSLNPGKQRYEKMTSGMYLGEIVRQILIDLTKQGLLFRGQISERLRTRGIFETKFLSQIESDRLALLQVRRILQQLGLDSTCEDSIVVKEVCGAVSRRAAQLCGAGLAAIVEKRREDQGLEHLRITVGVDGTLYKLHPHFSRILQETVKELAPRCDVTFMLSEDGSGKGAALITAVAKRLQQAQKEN
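Assay system: recombinant HKDC1 hexokinase; detection: coupled resazurin fluorescence, excitation 525 nm, emission 613 nm; benchmarks: DMSO-plus-enzyme-mix negative control, buffer-substituted positive control; compound dosing: single 20 µM dose; schedule: 90 min at room temperature in dark; also added: glucose plus 1 mM ATP as hexokinase substrates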
G6PDH CS: L. mesenteroides G6PDH inhibition counter-screen; Purified L. mesenteroides G6PDH, diaphorase/resazurin coupled fluorescence, 45 min; hit rate 0.12% among 200,000; AID 1020; inhibition, % at 5 µM; in the data active = inhibition above about 50%
Diaph act CS: diaphorase activation or chemical reduction counter-screen | Diaphorase/resazurin coupled assay, resorufin fluorescence, 16 min; active compounds read high; 1 = vehicle wells, 0 = NADH-free wells | activation factor at 20 µM | hit rate 0.005% among 190,000;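 active = diaphorase activity raised at least twofold by the compound at 20 µM; inactive = activation factor below 2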
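Assay system: Purified diaphorase enzyme from Clostridium kluyveri | Amount: Enzyme 0.07 U/mL final | Dosing: Compound 20 µM once, DMSO 1% | Timing: 16 min reaction at room temperature | Detection: Fluorescence, excitation 544 nm and emission 590 nm | Evaluation: Higher resorufin formation from activation or reduction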
Diaphorase inh: counter-screen for diaphorase-based assays: diaphorase inhibitors and chemical oxidizers; diaphorase resazurin-to-resorufin fluorescence, NADH, 16 min; bacterial (C. kluyveri) enzyme, not human; inhibition, % at 20 µM; hit rate 0.69% among 190,000; AID 1217;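 active = primary screen inhibition at 20 µM above a set limit, cut at about 50% in these data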;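 note: plate controls were DMSO with full reaction for no effect and wells lacking NADH for full effect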
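Assay system: diaphorase enzyme from Clostridium kluyveri; Input: enzyme working solution with 0.14 U/mL diaphorase; Timing: 16 min at room temperature; Technique: resorufin fluorescence, excitation 544 nm, emission 590 nm; Benchmarks: positive control minus NADH, DMSO neutral control.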
PfG6PD confirm: PfG6PD inhibition, single-dose confirmed; shares compounds with PfG6PD inh; recombinant PfGluPho, NADPH-diaphorase-resazurin fluorescence; AID 504753; inhibition, % at 20 µM; hit rate 34% among 2,400;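 active = inhibition of at least 50% at 20 µM in any single replicate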;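 note: 0% = DMSO with substrate and 100% = DMSO lacking glucose-6-phosphate substrate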
Diaph ctr 10uM: diaphorase inhibition or oxidation at 10 uM NADPH; diaphorase-coupled resazurin reduction, fluorescence, NADPH 10 uM; hit rate 39% among 820; shares compounds with PfG6PD inh; inhibition, % at 20 µM; AID 504862;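 active = average inhibition reaching 50% or more with the compound at 20 µM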;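 note: resorufin red fluorescence formed as diaphorase reduces resazurin using NADPH; 0% = DMSO with enzyme and 100% = DMSO without enzyme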
Diaph ctr 30uM: inhibits diaphorase or oxidizes, flagging false PfG6PD hits; inhibition, % at 20 µM; AID 504863; Diaphorase/resazurin coupled assay, resorufin fluorescence, 30 uM NADPH; shares compounds with PfG6PD inh; hit rate 29% among 820;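 active = inhibition averaging 50% or more, tested at 20 µM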;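 note: 0% = DMSO with enzyme and 100% = DMSO wells lacking diaphorase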
Active calls of the source: *. An excerpt weighted towards active compounds, which were near 1.2% of everything screened.

For Fc1cccc(Cl)c1CNc1ccc(N2CCCC2)cc1 the results were PfG6PD inh 106*, HKDC1 inh 9, G6PDH CS 22, Diaph act CS 0.2, Diaphorase inh 79*, PfG6PD confirm 87*, Diaph ctr 10uM 2 and Diaph ctr 30uM 2.
Screening CCOC(=O)c1c(N)sn(-c2ccccc2C)c1=S returned PfG6PD inh 73*, HKDC1 inh -18, G6PDH CS 9, Diaph act CS 0.8, Diaphorase inh 19 and PfG6PD confirm 36.
For CCO[C@@H]1OC(C(=O)N2CCN(C)CC2)=C[C@H](c2ccc(C(F)(F)F)cc2)[C@H]1CCCO the results were PfG6PD inh -7, HKDC1 inh 0, G6PDH CS 6, Diaph act CS 0.9 and Diaphorase inh 8.
Screening Cn1cc(/C(Cc2ccccc2)=N\O)c2ccccc21 returned PfG6PD inh 4, HKDC1 inh 1, G6PDH CS 5, Diaph act CS 0.9 and Diaphorase inh 11.
`CN(c1ccccc1)S(=O)(=O)c1cccc(NC(=O)CCNC(=O)c2ccco2)c1` gave PfG6PD inh 5.
`c1cncc(-c2nc3cc4ccccc4cc3[nH]2)c1` gave PfG6PD inh 62*, HKDC1 inh -8, G6PDH CS 7, Diaph act CS 0.9, Diaphorase inh 9 and PfG6PD confirm 17.
For O=C(Nc1ccncc1)c1cc2ccccc2cc1O the results were PfG6PD inh 68*, HKDC1 inh 22 and PfG6PD confirm 43.
O=C(CNC(=O)c1ccco1)OCC(=O)c1ccc([N+](=O)[O-])cc1 was read as PfG6PD inh 63*, HKDC1 inh -1, PfG6PD confirm 66*, Diaph ctr 10uM -5 and Diaph ctr 30uM -4.
CNC(=O)C[C@@H]1C(=O)N(CCc2ccccc2)CC1(C)C was read as PfG6PD inh -14.
For O=C(NCCO)c1ccc2nc(-c3ccco3)c(-c3ccco3)nc2c1 the results were PfG6PD inh 72*, HKDC1 inh 17, G6PDH CS 29, Diaph act CS 0.5, Diaphorase inh 52* and PfG6PD confirm 19.
For CN1C(=O)c2ccccc2CC12c1ccccc1C(=O)N2C (configuration not stated) the results were PfG6PD inh 19.
Screening O=C1NC(Cc2ccccc2)c2nc3ccc(Cl)cc3c(=O)n2-c2ncccc21 (configuration not stated) returned PfG6PD inh 18.
Screening Cn1c(-c2ccc(Cl)nc2)nc2cc(Cl)ccc21 returned PfG6PD inh 49, HKDC1 inh 5 and PfG6PD confirm 22.
O=C(Oc1cccc2cccnc12)c1ccco1 was read as PfG6PD inh -3, HKDC1 inh 0, G6PDH CS 41, Diaph act CS 0.8 and Diaphorase inh 23.
For CSCc1ccc(C(=O)OCC(=O)NC2CCCC2)o1 the results were PfG6PD inh -8.
`CN1C(=O)CSC1=Nc1ccc(Br)cc1` gave PfG6PD inh -8 and HKDC1 inh -4.
`Cc1cc(C)nc(SSc2nc(C)cc(C)n2)n1` gave PfG6PD inh 65*, HKDC1 inh -2, PfG6PD confirm 64*, Diaph ctr 10uM -5 and Diaph ctr 30uM -14.
`COc1ccc(NC(=O)c2ccc3[nH]c(C)c(C)c3c2)c(OC)c1` gave PfG6PD inh 62*, HKDC1 inh 3 and PfG6PD confirm -4.
For O=c1ccsn1Cc1ccccc1 the results were PfG6PD inh 94*, HKDC1 inh 5, G6PDH CS 4, Diaph act CS 0.8, Diaphorase inh 16, PfG6PD confirm 75*, Diaph ctr 10uM -4 and Diaph ctr 30uM -5.
`NC(=S)N/N=C/c1c[nH]c2ccc(OCc3ccccc3)cc12` gave PfG6PD inh 60*, HKDC1 inh 6 and PfG6PD confirm 27.
Screening O=C1NC(Cc2ccccc2)c2nc3ccc(F)cc3c(=O)n2-c2cc3ccccc3cc21 (configuration not stated) returned PfG6PD inh 8.
For CC(=O)N1CCc2c(sc(NC(=O)c3ccc([N+](=O)[O-])o3)c2C#N)C1 the results were PfG6PD inh 60*, HKDC1 inh 6, G6PDH CS 1, Diaph act CS 0.7, Diaphorase inh 26 and PfG6PD confirm 13.
CC(=O)OCCN(C)c1cc(SC(C)C)c2nonc2c1[N+](=O)[O-] was read as PfG6PD inh 12, HKDC1 inh -1, G6PDH CS 14, Diaph act CS 0.9 and Diaphorase inh 11.
`CC(/C=N/n1c(-c2cc(C)[nH]n2)n[nH]c1=S)=C\c1ccco1` gave PfG6PD inh 43 and HKDC1 inh 6.
For COc1ccc(S(=O)(=O)N2CCOCC2)cc1NC(=O)CCNC(=O)c1ccc([N+](=O)[O-])cc1 the results were PfG6PD inh 2 and HKDC1 inh -6.
CN=c1scc(-c2ccccc2F)n1/N=C/c1ccc[nH]1 was read as PfG6PD inh 7, HKDC1 inh 0, G6PDH CS 8, Diaph act CS 0.7 and Diaphorase inh 27.
Screening CCN(CC)c1ccc(N=C2C(=O)Nc3ccccc32)cc1 returned PfG6PD inh 68*, HKDC1 inh -7 and PfG6PD confirm 15.
`CC(CNc1ccccc1O)C(=O)O` (configuration not stated) gave PfG6PD inh 94*, HKDC1 inh 8, G6PDH CS 42, Diaph act CS 0.6, Diaphorase inh 39, PfG6PD confirm 70*, Diaph ctr 10uM -4 and Diaph ctr 30uM 1.
`CC(c1ccccc1)n1c(-c2cccs2)nc2c(c(=O)c3ccccc3n2C)c1=O` (configuration not stated) gave PfG6PD inh -18 and HKDC1 inh -15.
For CC1=C(C(=O)Nc2ccc(C(=O)NCCCN3CCCCC3C)cc2)SCCO1 (configuration not stated) the results were PfG6PD inh 6.
For Clc1nssc1=Nc1nncs1 the results were PfG6PD inh 100*, HKDC1 inh -8, PfG6PD confirm 82*, Diaph ctr 10uM 1 and Diaph ctr 30uM -16.
For Cc1nccn1CC(=O)c1ccccc1 the results were PfG6PD inh -5.
